The source made the active and inactive calls. No cut-off for these calls is given here.
Columns and labels:
HeLa [1] = test: Inhibition of shiga toxin retrograde transport in human HeLa cells after 20 mins by sulfation assay relative to control; assay type: functional
HeLa [2] = test: Cytoprotective activity against shiga toxin-induced cytotoxicity in human HeLa cells at 30 uM incubated for 4 hrs prior to shiga toxin addition measured after 20 hrs by liquid scintillation counting analysis; assay type: functional, cell-based
HeLa [3] = test: Cytoprotective activity against shiga toxin-induced cytotoxicity in human HeLa cells at 30 uM incubated for 4 hrs prior to shiga toxin addition measured after 20 hrs by liquid scintillation counting analysis relative to Retro-2; assay type: functional
HeLa [4] = test: Inhibition of shiga toxin retrograde transport in human HeLa cells assessed as relocalization of syntaxin 5 at 20 uM after 30 mins by immunofluorescence staining; assay type: functional, cell-based
How it was run: (§1)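 HeLa cells were treated for 30 min with 20 μM compound or DMSO carrier, then fixed. They were immunolabeled for syntaxin 5 and the Golgi marker giantin and imaged by confocal microscopy with a 60× oil objective (NA 1.4). Maximum projections of 6–8 Z slices at 250 nm spacing are shown.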

HeLa [5] = test: Inhibition of shiga toxin retrograde transport in human HeLa cells assessed as change in golgi apparatus morphology at 20 uM after 30 mins by immunofluorescence staining; assay type: functional, cell-based; how it was run: as §1

Structure (SMILES): Cc1ccc(C2N(C)c3ccccc3C(=O)N2c2ccccc2)s1 (racemic)
- inhibition (INH) (HeLa [1]): 38.7%
- EC50 (HeLa [2]): 10.2 µM
- Activity (HeLa [3]): 275%

Structure (SMILES): CCc1ccc(C2N(C)c3ccccc3C(=O)N2c2ccccc2)s1 (racemic)
- inhibition (INH) (HeLa [1]): 0%
- EC50 (HeLa [2]): 4.2 µM
- Activity (HeLa [3]): 323%

Structure (SMILES): Cc1ccc(C2Nc3ccccc3C(=O)N2c2ccccc2)s1 (racemic)
- inhibition (HeLa [4]): Active
- inhibition (INH) (HeLa [1]): 36.9%
- EC50 (HeLa [2]): 27.3 µM
- Activity (HeLa [3]): 100%

Structure (SMILES): O=C1c2ccccc2NC(c2ccc(-c3ccccc3)s2)N1c1ccccc1 (racemic)
- EC50 (HeLa [2]): 3.7 µM
- Activity (HeLa [3]): 287%

Structure (SMILES): Cc1nc(-c2ccc(C3Nc4ccccc4C(=O)N3c3ccccc3)s2)cs1 (racemic)
- inhibition (INH) (HeLa [1]): 0%
- EC50 (HeLa [2]): 1.4 µM
- Activity (HeLa [3]): 271%

Structure (SMILES): CN1c2ccccc2C(=O)N(c2ccccc2)C1c1ccc(Br)s1 (racemic)
- EC50 (HeLa [2]): 3.4 µM
- Activity (HeLa [3]): 118%

Structure (SMILES): CN1c2ccccc2C(=O)N(c2ccccc2)C1c1ccc(-c2ccccc2)s1 (racemic)
- EC50 (HeLa [2]): 2.1 µM
- Activity (HeLa [3]): 309%

Structure (SMILES): CN1c2ccccc2C(=O)N(c2ccccc2)C1c1ccc(-c2ccco2)s1 (racemic)
- EC50 (HeLa [2]): 1.5 µM
- Activity (HeLa [3]): 140.4%

Structure (SMILES): Cc1nc(-c2ccc(C3N(C)c4ccccc4C(=O)N3c3ccccc3)s2)cs1 (racemic)
- inhibition (HeLa [5]): Active
- inhibition (HeLa [4]): Active
- inhibition (INH) (HeLa [1]): 0%
- EC50 (HeLa [2]): 0.3 µM
- Activity (HeLa [3]): 301%

Structure (SMILES): CCc1ccc(C2Nc3ccccc3C(=O)N2c2ccccc2)s1 (racemic)
- inhibition (INH) (HeLa [1]): 13.5%
- EC50 (HeLa [2]): 8.7 µM
- Activity (HeLa [3]): 166%

From ChEMBL document CHEMBL2321805, “N-methyldihydroquinazolinone derivatives of Retro-2 with enhanced efficacy against Shiga toxin” (J Med Chem, 2013)
